Experimental findings from ChEMBL document CHEMBL1649328, “Assessment of pandemic and seasonal influenza A (H1N1) virus susceptibility to neuraminidase inhibitors in three enzyme activity inhibition assays” (Antimicrob Agents Chemother, 2010) are described below.

Test [1] has as its system Influenza A virus. Put plainly: Ratio of IC50 for influenza A (A/New York/18/2009 (H1N1)) virus harboring neuraminidase H275Y mutant to IC50 for influenza A (A/Washington/10/2008 (H1N1)) virus expressing wild type enzyme by MUNANA substrate based fluorometric assay. The class given is functional.
The test system of test [2] is Influenza A virus. Description: Antiviral activity against influenza A (A/Washington/29/2009 (H1N1)) virus harboring neuraminidase H275Y mutant after 16 to 18 hrs by fetuin substrate based colorimetric assay. In kind it is functional, organism-based. A digest of the protocol:
(§1)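 Colorimetric NA inhibition with fetuin substrate. Virus was diluted in NA-Star buffer (26 mM MES, 4 mM CaCl2, pH 6.0) to give OD549 of 0.4–0.8 after 18 h. It was preincubated with ten half-log inhibitor dilutions (0.03–1,000 nM final) for 1 h at 37°C, then with fetuin (5.5 mg/ml final) for 16–18 h at 37°C. Released sialic acid was read at 549 nm after periodate/TBA reaction and butanol extraction. IC50 came from a Vmax·[1−x/(K+x)] fit, mean of ≥2 experiments.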

The subject of test [3] is Influenza A virus. Description: Antiviral activity against influenza A (A/Osaka/180/2009 (H1N1)) virus harboring neuraminidase H275Y mutant after 16 to 18 hrs by fetuin substrate based colorimetric assay. The class given is functional, organism-based. A digest of the protocol:
as §1

In test [4] the test system is Influenza A virus. Description: Ratio of IC50 for influenza A (A/North Carolina/02/2009 (H1N1)) virus harboring neuraminidase H275Y mutant to IC50 for influenza A (A/Washington/10/2008 (H1N1)) virus expressing wild type enzyme expressing wild type enzyme by NA-star substrate based chemiluminescent assay. The class given is functional.
Test [5] has as its system Influenza A virus. Description: Ratio of IC50 for influenza A (A/Singapore/57/2009 (H1N1)) virus harboring neuraminidase H275Y mutant to IC50 for influenza A (A/Washington/29/2009 (H1N1)) virus expressing wild type enzyme by MUNANA substrate based fluorometric assay. In kind it is functional. A digest of the protocol: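 Fluorometric NA inhibition in MES/CaCl2 buffer, pH 6.0. Virus preincubated 30 min at 37°C with ten half-log inhibitor dilutions (0.03–1,000 nM final), then MUNANA (100 μM final) added for 30 min at 37°C. Stopped with 0.1 M glycine in 25% ethanol, pH 10.7. Read at ex 365/em 450 nm. IC50 curve-fitted, mean of ≥3 experiments. Ratio is variant IC50 over wild-type reference IC50.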

For test [6], the system named is Influenza A virus. Put plainly: Ratio of IC50 for influenza A (A/New York/18/2009 (H1N1)) virus harboring neuraminidase H275Y mutant to IC50 for influenza A (A/Washington/10/2008 (H1N1)) virus expressing wild type enzyme by NA-star substrate based chemiluminescent assay. In kind it is functional.
The subject of test [7] is Influenza A virus. Description: Antiviral activity against influenza A (A/Hong Kong/2369/2009 (H1N1)) virus harboring neuraminidase H275Y mutant after 30 mins by NA-star substrate based chemiluminescent assay. The class given is functional, organism-based. A digest of the protocol:
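Titrated virus in NA-Star buffer (26 mM MES, 4 mM CaCl2, pH 6.0) was preincubated with ten half-log inhibitor dilutions (0.03–1,000 nM final) for 30 min at 37°C, then with substrate for 30 min at room temperature. Accelerator solution was added and luminescence read for 0.1 s. IC50 came from a Vmax·[1−x/(K+x)] fit, mean of ≥3 experiments.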

The structures appear in SMILES notation.

The term IC50 denotes the midpoint of a concentration-inhibition curve. High values mean lower potency, low ones higher potency. With `C/C=C\[C@@H]1C[C@H](C(=O)O)N[C@H]1[C@@H](NC(C)=O)[C@](C)(CCC)OC`, the “Ratio IC50” value in the test on Influenza A virus [1] was found to be 1; with Influenza A virus [4], 1; with Influenza A virus [5] it was 3; in the test on Influenza A virus [6] it was 1. The IC50 worked out at 2.07 nM in the test on Influenza A virus [2], 4.08 nM in the test on Influenza A virus [3] and 1.09 nM in the test with Influenza A virus [7].
Consider `CCC(CC)[C@H](NC(C)=O)[C@@H]1[C@H](O)[C@@H](C(=O)O)C[C@H]1NC(=N)N` [PERAMIVIR ANHYDROUS], for which the “Ratio IC50” value in the test with Influenza A virus [1] came out at 1; in the test with Influenza A virus [4], 1; in the test with Influenza A virus [5] it was 609; with Influenza A virus [6], 1. The IC50 in the test with Influenza A virus [2] is 163 nM; in the test with Influenza A virus [3], 195 nM; in the test with Influenza A virus [7], 9.24 nM.
